Source: ChEMBL document CHEMBL1128449, “Novel 4'-substituted and 4',4"-disubstituted 3 alpha-(diphenylmethoxy)tropane analogs as potent and selective dopamine uptake inhibitors” (J Med Chem, 1995)

Assays:
[1] = target: T1, Sodium-dependent dopamine transporter (Rattus norvegicus, UniProt P23977); assay: Inhibition of [3H]dopamine uptake in rat caudate putamen.; format: functional, tissue-based
[2] = target: Sodium-dependent serotonin transporter (Rattus norvegicus) (UniProt P31652); assay: Inhibition of [3H]citalopram binding at rat serotonin transporter; 10 uM
Summary of the method: (§1)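 Contract-lab radioligand displacement, percent inhibition at 10 μM test compound; 5HTT used [³H]citalopram at 0.7 nM final, NET used [³H]desmethylimipramine at 3.0 nM final.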

[3] = target: Norepinephrine transporter (Rattus norvegicus) (UniProt Q9WTR4); assay: Inhibition of [3H]desmethylimipramine binding at rat norepinephrine transporter; 10 uM; summary of the method: as §1
[4] = target: T1, Sodium-dependent dopamine transporter; assay: Affinity for rat dopamine transporter using [3H]WIN-35428 displacement.
Summary of the method: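 Rat caudate putamen (male Sprague–Dawley, 200–250 g) homogenised in ice-cold modified Krebs-HEPES, pH 7.4, washed and used fresh (0.5% w/v). Filtration, scintillation counting. Ki from nonlinear least-squares fitting of three independent experiments, F test model selection.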

[5] = target: T2, Muscarinic acetylcholine receptor M1 (Rattus norvegicus, UniProt P08482); assay: Affinity for rat M1 acetylcholine receptor using [3H]pirenzepine displacement.
T2 sequence (P08482 whole entry): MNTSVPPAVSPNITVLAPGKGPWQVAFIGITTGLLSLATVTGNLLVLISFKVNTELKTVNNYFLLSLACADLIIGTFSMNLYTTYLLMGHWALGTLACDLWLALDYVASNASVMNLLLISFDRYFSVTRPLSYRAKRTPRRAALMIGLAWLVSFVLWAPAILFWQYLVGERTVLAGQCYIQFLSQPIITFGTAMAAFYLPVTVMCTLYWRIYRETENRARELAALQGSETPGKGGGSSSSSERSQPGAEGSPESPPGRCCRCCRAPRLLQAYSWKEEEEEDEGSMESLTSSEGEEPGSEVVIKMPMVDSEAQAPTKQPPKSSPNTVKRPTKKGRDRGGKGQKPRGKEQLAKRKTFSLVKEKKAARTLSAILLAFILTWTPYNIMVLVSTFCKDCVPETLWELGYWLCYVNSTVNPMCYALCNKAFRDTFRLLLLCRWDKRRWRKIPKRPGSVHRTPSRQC

[6] = target: T3, Muscarinic acetylcholine receptor M2 (Rattus norvegicus, UniProt P10980); assay: Affinity for rat M2 acetylcholine receptor using [3H]-AF DX 384 displacement.
T3 sequence (P10980 whole entry): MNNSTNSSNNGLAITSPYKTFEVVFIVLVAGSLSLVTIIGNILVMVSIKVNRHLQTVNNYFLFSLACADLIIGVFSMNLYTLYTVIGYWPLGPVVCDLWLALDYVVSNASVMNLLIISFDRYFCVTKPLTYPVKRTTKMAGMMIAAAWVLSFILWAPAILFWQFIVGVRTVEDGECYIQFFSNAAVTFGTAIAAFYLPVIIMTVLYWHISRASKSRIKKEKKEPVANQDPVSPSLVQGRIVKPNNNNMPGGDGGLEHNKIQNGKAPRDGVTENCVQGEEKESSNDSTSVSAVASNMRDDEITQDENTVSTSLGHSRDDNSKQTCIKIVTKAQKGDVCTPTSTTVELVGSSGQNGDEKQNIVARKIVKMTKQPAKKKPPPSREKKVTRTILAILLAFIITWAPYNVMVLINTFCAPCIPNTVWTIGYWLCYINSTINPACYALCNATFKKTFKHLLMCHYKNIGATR

Chain of Sodium-dependent serotonin transporter (Rattus norvegicus) (P31652 whole entry): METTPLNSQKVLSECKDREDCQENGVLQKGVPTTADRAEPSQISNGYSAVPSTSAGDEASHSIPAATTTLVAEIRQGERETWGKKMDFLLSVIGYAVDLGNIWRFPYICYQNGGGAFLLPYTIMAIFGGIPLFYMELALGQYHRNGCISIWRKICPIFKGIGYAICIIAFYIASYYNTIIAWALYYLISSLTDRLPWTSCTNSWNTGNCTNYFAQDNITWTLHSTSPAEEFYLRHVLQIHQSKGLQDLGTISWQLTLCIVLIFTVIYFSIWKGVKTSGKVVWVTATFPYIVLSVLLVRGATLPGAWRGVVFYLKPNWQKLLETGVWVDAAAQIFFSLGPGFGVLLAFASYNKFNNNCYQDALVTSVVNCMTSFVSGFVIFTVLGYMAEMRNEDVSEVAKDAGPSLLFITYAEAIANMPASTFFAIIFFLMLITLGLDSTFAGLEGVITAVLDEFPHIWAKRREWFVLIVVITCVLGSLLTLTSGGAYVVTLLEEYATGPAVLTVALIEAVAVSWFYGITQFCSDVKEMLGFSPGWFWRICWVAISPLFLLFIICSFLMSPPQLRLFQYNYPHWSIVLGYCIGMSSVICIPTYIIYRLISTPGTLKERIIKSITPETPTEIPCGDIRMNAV
T1 sequence (P23977 whole entry): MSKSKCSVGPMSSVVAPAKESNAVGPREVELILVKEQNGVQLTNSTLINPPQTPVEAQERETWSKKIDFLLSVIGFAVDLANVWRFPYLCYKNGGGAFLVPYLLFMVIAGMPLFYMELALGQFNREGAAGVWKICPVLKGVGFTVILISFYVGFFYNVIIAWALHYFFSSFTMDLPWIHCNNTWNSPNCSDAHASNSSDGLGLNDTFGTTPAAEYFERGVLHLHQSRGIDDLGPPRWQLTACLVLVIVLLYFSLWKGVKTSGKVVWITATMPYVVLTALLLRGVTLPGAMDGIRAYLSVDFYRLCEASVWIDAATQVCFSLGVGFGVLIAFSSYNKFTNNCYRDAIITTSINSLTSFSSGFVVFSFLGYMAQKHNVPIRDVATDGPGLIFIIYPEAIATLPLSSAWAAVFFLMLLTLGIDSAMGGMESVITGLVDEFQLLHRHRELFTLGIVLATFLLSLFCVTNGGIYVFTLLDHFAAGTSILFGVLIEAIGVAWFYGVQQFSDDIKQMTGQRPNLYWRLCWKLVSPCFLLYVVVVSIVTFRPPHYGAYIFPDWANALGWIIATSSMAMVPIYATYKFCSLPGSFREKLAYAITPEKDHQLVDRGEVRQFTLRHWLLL
Chain of Norepinephrine transporter (Rattus norvegicus) (Q9WTR4 as listed by the source): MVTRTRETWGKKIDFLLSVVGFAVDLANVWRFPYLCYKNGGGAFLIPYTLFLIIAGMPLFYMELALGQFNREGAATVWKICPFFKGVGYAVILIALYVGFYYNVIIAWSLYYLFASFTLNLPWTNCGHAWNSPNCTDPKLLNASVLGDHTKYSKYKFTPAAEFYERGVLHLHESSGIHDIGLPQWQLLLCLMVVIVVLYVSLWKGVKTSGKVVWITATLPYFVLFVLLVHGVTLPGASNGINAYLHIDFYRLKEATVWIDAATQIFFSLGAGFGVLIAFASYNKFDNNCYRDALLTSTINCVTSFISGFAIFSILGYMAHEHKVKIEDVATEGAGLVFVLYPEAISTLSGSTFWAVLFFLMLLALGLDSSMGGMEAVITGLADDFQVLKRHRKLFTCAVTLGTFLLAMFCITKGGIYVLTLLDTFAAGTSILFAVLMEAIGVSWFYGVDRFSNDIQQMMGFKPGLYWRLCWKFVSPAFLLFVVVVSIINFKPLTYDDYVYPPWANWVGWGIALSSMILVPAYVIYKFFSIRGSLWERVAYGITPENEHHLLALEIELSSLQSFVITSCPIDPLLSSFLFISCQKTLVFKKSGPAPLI

Which IC50 [1] does the source give for `CN1[C@@H]2CC[C@H]1C[C@@H](OC(c1ccccc1)c1ccc(C#N)cc1)C2` (stereo partly drawn) here?
The IC50 was 222 nM.

And the inhibition [2]?
The inhibition was 40%.

And the inhibition [3]?
The inhibition was 16%.

For `CN1[C@@H]2CC[C@H]1C[C@@H](OC(c1ccccc1)c1ccc(C(F)(F)F)cc1)C2` (stereo partly drawn), which IC50 [1] is on record?
Its IC50 is 2150 nM.

What about the inhibition [2] of the same compound?
Its inhibition is 49.1%.

What about the inhibition [3] of the same compound?
The inhibition was 34.6%.

`CN1[C@@H]2CC[C@H]1C[C@@H](OC(c1ccccc1)c1ccc(F)cc1)C2` (stereo partly drawn) was tested. Which inhibition [2] did it give?
The inhibition was 35.2%.

And the inhibition [3]?
The inhibition was 37.9%.

Which inhibition [2] does the source give for `CN1C2CCC1CC(OC(c1ccccc1)c1ccc(Cl)cc1)C2` (stereo in doubt; 10) [listing 1 of 2 here] here?
The inhibition was 37.2%.

And the inhibition [3]?
Its inhibition is 27.9%.

For `CN1[C@@H]2CC[C@H]1C[C@@H](OC(c1ccccc1)c1ccc([N+](=O)[O-])cc1)C2` (stereo partly drawn), which IC50 [1] is on record?
The IC50 was 219 nM.

What about the inhibition [2] of the same compound?
The inhibition was 54%.

And the inhibition [3]?
The inhibition was 29%.

How did the IC50 [1] turn out when `CN1[C@@H]2CC[C@H]1C[C@@H](OC(c1ccc(F)cc1)c1ccc(Cl)c(Cl)c1)C2` (stereo partly drawn) was run?
The IC50 was 24 nM.

What about the inhibition [2] of the same compound?
The inhibition was 80.3%.

What about the inhibition [3] of the same compound?
Its inhibition is over 57.8%.

For `Cc1ccc(C(O[C@H]2C[C@H]3CC[C@@H](C2)N3C)c2ccccc2)cc1` (stereo partly drawn), which IC50 [1] is on record?
The IC50 was 512 nM.

What about the inhibition [2] of the same compound?
The inhibition was 35.4%.

What about the inhibition [3] of the same compound?
The inhibition was 31.8%.

What does the source list for `COc1ccc(C(O[C@H]2C[C@H]3CC[C@@H](C2)N3C)c2ccccc2)cc1` (stereo partly drawn)?
IC50 [1]: 468 nM; inhibition [2]: 30.5%; Ki [4]: 78.4 nM; inhibition [3]: 30.9%

How did the inhibition [2] turn out when `CN1C2CCC1CC(OC(c1ccc(F)cc1)c1ccc(F)cc1)C2` (stereo not drawn) was run?
The inhibition was 62%.

And the inhibition [3]?
The inhibition was 30%.

`CN1C2CCC1CC(OC(c1ccccc1)c1ccc(Cl)cc1)C2` (stereo in doubt; 10) [listing 2 of 2 here] was tested. Which IC50 [1] did it give?
The IC50 was 3520 nM.

And the Ki [5]?
Its Ki is 4.1 nM.

What about the Ki [6] of the same compound?
The Ki was 87.4 nM.

Which results are given for `CN1[C@@H]2CC[C@H]1C[C@@H](OC(c1ccccc1)c1ccc(Br)cc1)C2` (stereo partly drawn)?
IC50 [1]: 29 nM; inhibition [2]: 39%; inhibition [3]: 37%

What does the source list for `CN1C2CCC1CC(OC(c1ccccc1)c1ccc(Cl)cc1)C2` (stereo in doubt; 7a) [listing 1 of 2 here]?
inhibition [2]: 34%; inhibition [3]: 32%

`CN1[C@@H]2CC[C@H]1C[C@@H](OC(c1ccccc1)c1ccc(Cl)c(Cl)c1)C2` (stereo partly drawn) was tested. Which IC50 [1] did it give?
Its IC50 is 47 nM.

And the inhibition [2]?
The inhibition was 66.2%.

And the Ki [4]?
The Ki was 21.1 nM.

And the inhibition [3]?
The inhibition was 56.5%.

`CN1[C@@H]2CC[C@H]1C[C@@H](OC(c1ccc(Br)cc1)c1ccc(Br)cc1)C2` was tested. Which IC50 [1] did it give?
Its IC50 is 34 nM.

And the inhibition [2]?
The inhibition was 41%.

What about the Ki [5] of the same compound?
Its Ki is 70.8 nM.

And the inhibition [3]?
The inhibition was 41.1%.

`CN1C2CCC1CC(OC(c1ccccc1)c1ccc(Cl)cc1)C2` (stereo in doubt; 7a) [listing 2 of 2 here] was tested. Which IC50 [1] did it give?
Its IC50 is 115 nM.

What about the Ki [5] of the same compound?
Its Ki is 3.6 nM.

And the Ki [4]?
The Ki was 30 nM.

And the Ki [6]?
Its Ki is 36.6 nM.

What does the source list for `CN1[C@@H]2CC[C@H]1C[C@@H](OC(c1ccccc1)c1ccc(C(C)(C)C)cc1)C2` (stereo partly drawn)?
IC50 [1]: 4460 nM; inhibition [2]: 24.7%; inhibition [3]: 37.6%

With `COc1ccc(C(O[C@H]2C[C@H]3CC[C@@H](C2)N3C)c2ccc(OC)cc2)cc1` as the compound, how does the IC50 [1] read?
Its IC50 is 2880 nM.

What about the inhibition [2] of the same compound?
The inhibition was 31%.

And the Ki [4]?
Its Ki is 2000 nM.

What about the inhibition [3] of the same compound?
Its inhibition is 34%.

How did the IC50 [1] turn out when `CN1[C@@H]2CC[C@H]1C[C@@H](OC(c1ccccc1)c1ccc(O)cc1)C2` (stereo partly drawn) was run?
Its IC50 is 677 nM.

And the inhibition [2]?
Its inhibition is 23.3%.

And the inhibition [3]?
Its inhibition is 27.3%.

Which IC50 [1] does the source give for `Cc1ccc(C(O[C@H]2C[C@H]3CC[C@@H](C2)N3C)c2ccc(C)cc2)cc1` here?
Its IC50 is 2540 nM.

What about the inhibition [2] of the same compound?
The inhibition was 35.5%.

And the inhibition [3]?
The inhibition was 35.1%.

What does the source list for `CCc1ccc(C(O[C@H]2C[C@H]3CC[C@@H](C2)N3C)c2ccccc2)cc1` (stereo partly drawn)?
IC50 [1]: 984 nM; inhibition [2]: 42.7%; inhibition [3]: 32.7%

With `CN1[C@@H]2CC[C@H]1C[C@@H](OC(c1ccc(Cl)cc1)c1ccc(Cl)cc1)C2` as the compound, how does the inhibition [2] read?
Its inhibition is 54%.

What about the inhibition [3] of the same compound?
Its inhibition is over 43%.
